Experimental data reported in ChEMBL document CHEMBL5154715, “Phenolic Lipids Derived from Cashew Nut Shell Liquid to Treat Metabolic Diseases” (J Med Chem, 2022).
Calls of active or inactive are those of the source. The calls are words filed in the database; no cut-off is given here.

How the values were obtained:
[1] = Metabolic stability in C57BL/6 mouse liver microsomes assessed as half life; format: ADME, Microsome; settings: time 2 min
[2] = target: T1, Peroxisome proliferator-activated receptor gamma (Mus musculus) (UniProt P37238); test: Agonist activity at human PPARgamma in mouse 3T3-L1 cells assessed as induction of adipogenic differentiation at 25 uM measured after 11 days by Oil Red O staining analysis; format: cell-based; settings: filed as agonist, time 11.0 day
T1 sequence (whole entry): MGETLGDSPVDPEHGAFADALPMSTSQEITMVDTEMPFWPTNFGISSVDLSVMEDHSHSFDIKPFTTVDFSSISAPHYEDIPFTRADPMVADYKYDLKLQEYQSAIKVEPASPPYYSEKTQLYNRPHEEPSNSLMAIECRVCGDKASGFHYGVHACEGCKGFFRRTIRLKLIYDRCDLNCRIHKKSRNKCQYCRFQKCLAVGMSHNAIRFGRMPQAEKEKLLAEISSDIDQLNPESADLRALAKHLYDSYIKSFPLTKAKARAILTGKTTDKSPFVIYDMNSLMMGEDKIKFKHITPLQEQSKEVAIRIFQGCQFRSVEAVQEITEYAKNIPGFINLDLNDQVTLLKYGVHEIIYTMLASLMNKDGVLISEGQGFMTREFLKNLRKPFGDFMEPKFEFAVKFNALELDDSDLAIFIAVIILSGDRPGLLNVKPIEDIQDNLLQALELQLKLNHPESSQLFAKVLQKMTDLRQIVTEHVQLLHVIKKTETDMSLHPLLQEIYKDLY
Method in brief: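 3T3-L1 cells differentiated for 11 days (IBMX/dexamethasone/insulin induction, then insulin, then maintenance medium) with 25 μM compound or 10 μM rosiglitazone from day 0. Cells formalin-fixed and stained with 0.6% Oil Red O. Lipid quantified spectrophotometrically after dye extraction.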

[3] = target: T2, Peroxisome proliferator-activated receptor gamma (Homo sapiens, UniProt P37231); test: Agonist activity at human PPARgamma expressed in HEK293 cells by luciferase/beta-galactosidase reporter gene assay; format: cell-based
T2 sequence (P37231 whole entry): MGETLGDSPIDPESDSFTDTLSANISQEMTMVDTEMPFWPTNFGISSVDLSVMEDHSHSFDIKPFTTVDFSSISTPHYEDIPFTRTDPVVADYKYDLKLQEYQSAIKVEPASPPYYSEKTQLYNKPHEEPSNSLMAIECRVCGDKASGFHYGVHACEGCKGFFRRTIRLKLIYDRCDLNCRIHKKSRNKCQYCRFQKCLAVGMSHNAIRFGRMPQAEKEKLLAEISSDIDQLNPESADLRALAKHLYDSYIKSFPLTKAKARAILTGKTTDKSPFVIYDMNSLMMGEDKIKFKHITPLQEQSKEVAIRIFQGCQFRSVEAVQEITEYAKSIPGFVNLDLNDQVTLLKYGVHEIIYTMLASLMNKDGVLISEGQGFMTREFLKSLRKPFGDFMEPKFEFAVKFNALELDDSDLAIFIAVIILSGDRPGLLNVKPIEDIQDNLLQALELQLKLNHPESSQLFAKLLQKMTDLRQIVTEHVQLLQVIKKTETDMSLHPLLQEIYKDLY
Method in brief: (§1)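 HEK293 cells in charcoal-stripped FBS, calcium phosphate co-transfected with GAL4-hPPAR LBD fusion, UAS-luciferase and β-galactosidase. Ligand added 6–8 h post transfection, full dose–response, harvested 14–16 h later. Luciferase normalized to β-galactosidase.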

[4] = target: T3, Peroxisome proliferator-activated receptor alpha (Homo sapiens) (UniProt Q07869); test: Agonist activity at human PPARalpha expressed in HEK293 cells assessed as maximal activity by luciferase/beta-galactosidase reporter gene assay relative to GW7647; format: cell-based; method in brief: as §1
T3 sequence (whole entry): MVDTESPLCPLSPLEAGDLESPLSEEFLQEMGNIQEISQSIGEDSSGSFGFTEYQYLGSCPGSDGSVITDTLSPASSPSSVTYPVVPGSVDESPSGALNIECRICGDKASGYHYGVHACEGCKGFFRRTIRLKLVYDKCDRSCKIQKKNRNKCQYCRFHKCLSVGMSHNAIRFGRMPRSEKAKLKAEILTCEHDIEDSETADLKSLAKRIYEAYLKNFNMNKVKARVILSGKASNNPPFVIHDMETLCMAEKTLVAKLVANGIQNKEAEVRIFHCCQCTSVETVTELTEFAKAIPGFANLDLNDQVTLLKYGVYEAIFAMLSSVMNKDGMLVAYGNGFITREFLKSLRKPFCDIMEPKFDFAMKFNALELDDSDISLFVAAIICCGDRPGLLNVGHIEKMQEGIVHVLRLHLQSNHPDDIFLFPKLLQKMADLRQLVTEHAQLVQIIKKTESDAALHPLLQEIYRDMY

[5] = target: T4, Peroxisome proliferator-activated receptor alpha (Mus musculus) (UniProt P23204); test: Agonist activity at human PPARalpha in mouse hepatocytes assessed as induction of Fgf21 mRNA expression at 50 uM incubated for 16 hrs by quantitative real-time PCR analysis; format: cell-based; settings: Hepatocyte, filed as agonist
T4 sequence (whole entry): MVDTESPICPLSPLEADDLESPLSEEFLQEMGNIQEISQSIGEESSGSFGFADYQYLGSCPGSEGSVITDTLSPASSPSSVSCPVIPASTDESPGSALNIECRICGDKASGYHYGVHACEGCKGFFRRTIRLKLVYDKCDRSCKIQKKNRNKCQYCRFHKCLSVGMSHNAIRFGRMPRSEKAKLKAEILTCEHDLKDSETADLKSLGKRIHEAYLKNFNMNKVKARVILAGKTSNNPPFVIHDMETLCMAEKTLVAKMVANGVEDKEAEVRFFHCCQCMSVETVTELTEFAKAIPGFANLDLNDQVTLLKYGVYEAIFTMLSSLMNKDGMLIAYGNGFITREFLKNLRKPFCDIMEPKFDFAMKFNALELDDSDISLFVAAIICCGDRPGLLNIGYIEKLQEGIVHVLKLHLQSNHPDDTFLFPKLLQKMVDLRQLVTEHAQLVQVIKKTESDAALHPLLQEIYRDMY
Method in brief: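 Collagenase-perfused mouse primary hepatocytes from WT mice, plated 2 h in attachment medium, overnight in M199 with 5% charcoal-stripped FBS and 1 nM insulin. Treated next day in serum-free M199 with 50 μM compound for 16 h. RNA qPCR (SYBR Green), comparative Ct method.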

[6] = target: T5, Peroxisome proliferator-activated receptor delta (Homo sapiens) (UniProt Q03181);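 further: reporter gene assay with luciferase read-out normalized to beta-galactosidase, measuring agonist activation of PPARδ expressed in HEK293 cells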
T5 sequence (whole entry): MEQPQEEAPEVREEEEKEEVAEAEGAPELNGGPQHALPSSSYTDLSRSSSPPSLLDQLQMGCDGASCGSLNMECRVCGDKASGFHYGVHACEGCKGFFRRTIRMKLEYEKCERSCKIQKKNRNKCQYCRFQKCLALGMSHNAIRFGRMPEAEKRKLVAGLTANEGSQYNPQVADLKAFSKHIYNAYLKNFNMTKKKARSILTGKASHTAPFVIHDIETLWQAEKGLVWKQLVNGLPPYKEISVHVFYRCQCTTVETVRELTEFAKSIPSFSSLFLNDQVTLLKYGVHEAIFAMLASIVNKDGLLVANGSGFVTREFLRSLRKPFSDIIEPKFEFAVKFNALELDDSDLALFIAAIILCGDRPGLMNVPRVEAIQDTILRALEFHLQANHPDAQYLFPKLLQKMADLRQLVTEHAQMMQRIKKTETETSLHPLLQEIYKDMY

| Structure (SMILES) | half-life [1] [h] | Activity [2] | EC50 [3] [µM] | Emax ([4]; filed as agonist) [%] | Activity [5] | EC50 ([6]; HEK293, filed as agonist) [µM] | EC50 ([6]; HEK293) [µM] | Emax [4] [%] |
| --- | --- | --- | --- | --- | --- | --- | --- | --- |
| CCCCCC/C=C\CCCCCCCc1cccc(OC(C)(C)C(=O)O)c1 | 13.9 | Active | 1.78 | > 90 | Active | 21 | – | – |
| CCCCCCCCCCCCCCCc1cccc(OC(C)=O)c1C(=O)O | 0.0333 | Active | – | > 90 | – | – | > 50 | – |
| CCCCCCCCCCCCCCCc1cccc(OC(C)(C)C(=O)O)c1 | 6 | Active | 0.9 | – | Active | 33 | – | 30 |
